Test: Toxicity liver stage against HepG2, at 10uM
Type: cell-based
Design: test concentration 10 uM, cell line HepG2-A16-CD81EGFP
Details: human, HepG2-A16-CD81EGFP cells; read-out: INHIBITION
Outline: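 Uninfected HepG2-A16-CD81EGFP cells, 3 × 10^3 per well, 1536-well, plated on prespotted compound at 10 μM final, parasite-free screening media added to match infected plates; puromycin 10 μM positive, DMSO 0.5% negative; run in parallel with 48 h PbLuc assay at 37 °C, 5% CO2; viability by CellTiter-Glo luminescence, normalized to controls.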

Compound	cytotoxicity at 10 µM [%]
COCCN(Cc1cnn(C)c1)C(=O)C1CCN(C2CCCCC2)CC1	12.6
CN1CCC2(CCN(c3ncc(F)cn3)CC2)C1=O	0.411
Cc1csc(CN2C[C@@H]3CN(C)CCO[C@@H]3C2)n1	-105
Cc1nn(C)c(C)c1C1CCCN1CC(=O)NC(C1CC1)C1CC1 (configuration not stated)	-5.38
Cc1nccn1C1CCCN(C(=O)c2ccc3c(c2)nnn3C)C1 (configuration not stated)	-7.89
CC(=O)N1CCOC(c2c(C(=O)NC(C)(C)C)sc3ccccc23)C1 (configuration not stated)	8
CC(CO)NC(=O)c1ccc(NCc2ccccc2)cc1 (configuration not stated)	-6.63
O=C(NC1CCCN(Cc2c(F)cccc2F)C1)c1cnccn1 (configuration not stated)	-1.62
COc1cccc(NC(=O)N2CCC(O)(C(F)(F)F)C2)c1 (configuration not stated)	3.2
O=C(CC1CC1)N1CCc2ncc(Cn3cncn3)n2CC1	-71.6
CN(C)C(=O)c1n[nH]c2c1CN(Cc1ccccn1)CC2	3.17
COCC1CC2(CCN(c3cc(OC)ncn3)CC2)CN1C(C)C (configuration not stated)	-108
CC1COCCN1C(=O)NCCCn1ccnc1 (configuration not stated)	-44.9
Cc1cnn(CC(C)NCc2ccccc2OCc2cccnc2)c1 (configuration not stated)	-12.9
CS(=O)(=O)N1CCC2(CC1)CN(CC1CCOC1)c1ccccc12 (configuration not stated)	-108
Cc1cnn(CC2CCCCN2Cc2nnsc2Cl)c1 (configuration not stated)	-2.93
O=C(CN1CC(c2nc(-c3ccco3)no2)C1)NCC1CCCO1 (configuration not stated)	2.21
CN(CCO)C[C@@H]1CN(Cc2ccccc2C#N)C[C@@H]1CO	-0.951
CCOCCOC(C)C(=O)Nc1ccc2[nH]c(C)cc2c1 (configuration not stated)	5.35
CS(=O)(=O)N[C@@H]1CN(Cc2ccccc2)C[C@H]1O	-2.92
c1ccc(CCN2C[C@@H]3OCCN(c4ncccn4)[C@@H]3C2)cc1	-74.1
COc1c(CNC2CCCOc3ccccc32)c(C(C)C)nn1C (configuration not stated)	-3.48
Cn1cc(N2CCC(NC(=O)c3ccccc3Cl)C2=O)cn1 (configuration not stated)	4.35

Compound	cytotoxicity at 10 µM [%]
CNC(=O)COc1ccccc1CNC1CCc2ncnn2C1 (configuration not stated)	-13.6
COc1ccc(C)cc1CC(=O)NC(CC(=O)O)c1ccc(F)cc1 (configuration not stated)	7.66
CC1c2ncc(Cn3cncn3)n2CCN1C(=O)c1cscn1 (configuration not stated)	-17.5
Cc1ccc(C2(CN3CCN(Cc4cn(C)nc4C)CC3)CC2)cc1	1.74
CC(NC(=O)N1CCc2ccccc21)c1nncn1C (configuration not stated)	-5.3
Cc1cc(C(=O)N2CCc3ncnc(-c4cnn(C)c4)c3CC2)c(C)o1	4.5
CCN(Cc1nccn1C)C1CCN(c2ccccc2)C1=O (configuration not stated)	4.19
CN(C(=O)C1(C#N)CCCCC1)c1nccs1	0.658
Cc1cc(NC(=O)N2CCCC(O)C2)nn1-c1ccccc1Cl (configuration not stated)	4.99
CN1CCC(N(Cc2ccco2)S(=O)(=O)c2ccc(Cl)cc2)CC1	-1.1
Cc1cc(NC(=O)N2CCN(C)CC2C)n(C(C)(C)C)n1 (configuration not stated)	6.3
O=C(O)c1nnn(-c2cc(F)cc(F)c2)c1-c1ccncc1	7.16
c1coc(CN2C[C@@H]3CCCO[C@@H]3[C@H](N3CCCC3)C2)c1	-2.02
O=C(NCc1cncc2c1CCN(Cc1ccc(F)cc1)C2)C1CC1	-3.26
CC(C)CNC(=O)c1nc(COc2ccc3c(c2)OCO3)no1	2.93
CN(C)S(=O)(=O)c1ccc(-c2nc(C#N)c(NC3CC3)o2)o1	-18.4
CCN1CCC2(CC1)CC(NC(=O)c1ccnnc1)c1ccccc12 (configuration not stated)	-6.9
COCCNC(=O)c1cc(-c2cc[nH]n2)n2ccccc12	10.4
CN(Cc1cc(F)ccc1C#N)CC(C)(CO)CO	-10.4
CN1CCNC(Cc2ccc(-c3cccs3)cc2)C1=O (configuration not stated)	-29.3
O=C(C1=CCCC1)N1C[C@@H]2COC[C@]2(COc2ncccc2F)C1	-99.3
O=C(c1cccc(Cl)c1)N1CC[C@@H](N2CCC(O)CC2)[C@H](O)C1	-1.61
Cc1n[nH]c(C)c1-c1cnc(CC2CCN(C)C2)cn1 (configuration not stated)	-2.11

Compound	cytotoxicity at 10 µM [%]
COc1c(C)cnc(CN2CCn3c(nnc3C3CC3)C2)c1C	-4.94
Cc1ccc(CC(=O)N2Cc3nccn3CC(CN(C)C)C2)cc1 (configuration not stated)	-9.58
c1ccc2sc(CN3CCCC3c3noc(C4CC4)n3)nc2c1 (configuration not stated)	-9.88
CC(=O)C(Cc1ccccc1)NC(=O)CSc1nccn1C1CC1 (configuration not stated)	5.22
CSc1ccc(CN2CCn3nc(CNC(C)=O)cc3C2)cc1	17.4
CC(C)NC(=O)N1C[C@@H](F)[C@@H](OCc2nc3ccccc3o2)C1	8.16
Cn1nnc2c1C(COCc1ccccn1)CN(C(=O)c1cccs1)C2 (configuration not stated)	-11.2
CC(C)(N)CNS(=O)(=O)Cc1cccc2cccnc12	14.5
CC1CN(C(=O)Nc2cc(C(F)(F)F)c[nH]c2=O)CC(C)(C)O1 (configuration not stated)	8.96
CCc1nnsc1C(=O)N1CCCN(Cc2cnn(C)c2)CC1	-2.26
COc1ccc(Oc2ccc(C(F)(F)F)cn2)cc1CN1CCCC1	-5.62
CCc1cnc(NCC(C)Oc2cccnc2)nc1 (configuration not stated)	0.977
Cc1ccoc1C(=O)N1CCCC2(CCCN2S(C)(=O)=O)C1 (configuration not stated)	-143
CC(=O)c1c(O)n(C)c2ccc(F)cc12	6.76
Cn1nc(C2CCN(CC(=O)NC3CC3)CC2)n(-c2ccccc2)c1=O	-22.3
CC(=O)NCCn1ccc(-c2ccccn2)n1	7.38
Cc1cncc(NC(=O)c2ccc(CN3CCCC(C(N)=O)C3)cc2)c1 (configuration not stated)	0.86
CC(C)Nc1nc2c(c(NC3CC3)n1)CN(C(=O)c1ccncc1)CC2	-2.29
CCn1cc(CN2CCC(CN3CCCCC3)CC2)cc1C#N	-5.77
Cc1cc(C(=O)N2Cc3ccccc3OC3(CCOCC3)C2)nc(N)n1	-0.928
O=C(c1cc(C2CC2)on1)N1CCCC(n2cncn2)C1 (configuration not stated)	-14
CS(=O)(=O)N1C[C@@H]2COC[C@]2(C(=O)NCCc2cccs2)C1	-110
CC(C)n1c2ccccc2c2c1cc(C(=O)N(C)C)n2C	-85.4

Compound	cytotoxicity at 10 µM [%]
Cn1c(CCC(=O)N2CCCC3(CC2)CNC(=O)O3)nc2cccnc21 (configuration not stated)	-3.56
CCOCCCC(=O)N(C)C(c1cccc(F)c1)c1ccccn1 (configuration not stated)	-10.2
Cc1nc(C)n(CC2CCCN2CCCOc2ccc(F)cc2)n1 (configuration not stated)	-6.72
CNC(=O)CN1CCC(NC(=O)Cc2ccccc2OC(C)C)CC1	-2.14
Cc1cnn(CCC(=O)N2CCCC(c3nc(C)no3)C2)c1 (configuration not stated)	-1.59
CS(=O)(=O)Nc1cnn(Cc2cccc(Cl)c2)c1	-2.44
COc1ncccc1C(=O)NCC(C)Oc1cccnc1 (configuration not stated)	-8.45
CC(C)c1ncc2c(n1)CN(CCCc1nc3ccccc3o1)CC2	-13.2
O=C(NCC1CC1)C1CN(C(=O)c2ccco2)CC12CCOCC2 (configuration not stated)	6.61
CC(C)N1CC2(CCC1=O)CCN(C(=O)c1cc(F)ccc1Cl)CC2	0.247
O=C(NCc1ccccc1)c1nc2c(o1)CN(C(=O)c1cccnc1)C2	-76.9
Cc1ccnn1CCC(=O)N1CCCC2(C1)NC(=O)c1ccccc1O2 (configuration not stated)	-0.776
CC(=O)c1c(C)nn(S(=O)(=O)c2ccc(C)cc2)c1C	-1.61
Cc1ccccc1CCCN1CCS(=O)(=O)CC1C (configuration not stated)	1.57
Cc1cc(C)n(C2CN(CC(O)c3ccc(S(C)(=O)=O)cc3)C2)n1 (configuration not stated)	-12.9
COCCN1C(=O)C2(CCC(C(=O)Nc3ccc(F)cc3)CC2)N=C1C (configuration not stated)	9.7
COc1ccc([C@@H]2CN(C(=O)Cc3cccs3)C[C@H]2NC(C)=O)cc1	-1.16
COCCn1ccnc1CN(Cc1ccccn1)CC(C)C	4.96
CCN1CC2(CC1=O)CN(C(C)=O)CCN(S(=O)(=O)CC)C2 (configuration not stated)	-2.02
c1cc(CCN2CCCC2CN2CCCCC2)ccn1 (configuration not stated)	0.295
COc1ccc2c(c1)CCCN2C(=O)CN1CCOC(C)C1 (configuration not stated)	2.59
Cn1cc(Br)c(C(=O)NCCCn2cc(Br)cn2)n1	-6.4
CC(C)NC(=O)CN(C)C1CCN(c2cnc3ccccc3n2)CC1	-6.14

Compound	cytotoxicity at 10 µM [%]
CCN(CC)C1CCN(C(=O)Nc2cc(F)c(OC)c(F)c2)C1 (configuration not stated)	4.55
Cc1nc2[nH]cnc(NCCCN3CCOCC3)c-2n1	-13.3
Cn1cc(CN(C(=O)C2COc3ccccc3C2)C2CC2)cn1 (configuration not stated)	1.81
Cc1c(F)cccc1CN1CCn2nc(CNC(=O)N(C)C)cc2C1	-19.4
CSCCC(Nc1nc(C)cc(C)n1)C(=O)NCC1CCOCC1 (configuration not stated)	-3.45
O=C(NCCN1CCOCC1)Nc1cnc2cc(Cl)ccc2c1O	-24
Cc1cc(CN2CCN(Cc3ccc(C#N)cc3F)CC2)no1	1.71
O=C1CC2(CCN(Cc3ccc(-c4ccn[nH]4)s3)CC2)CN1	-137
O=C(Nc1nc2c(s1)CN(S(=O)(=O)C1CC1)CC2)C1CC1	-0.849
COCC(NC(=O)c1ccoc1)c1ccc(C)o1 (configuration not stated)	3.6
CC(C)(C)c1ncc(S(C)(=O)=O)c(C2CCCNC2)n1 (configuration not stated)	-12.7
Cc1cccc(NC(=O)c2cncc(C3CCNCC3)n2)n1	0.691
CC[C@H]1COCCN1C(=O)c1cnc(-c2ccccc2)nc1C	2.84
CCN(CC(F)(F)F)C(=O)C1CCCN(Cc2nc(C)c(C)o2)C1 (configuration not stated)	-4.05
CCCSc1ncccc1C(=O)NCc1ccc(N(C)C)cc1	8.07
CCc1ccc(C2NCCc3cc4c(cc32)OCCO4)cc1 (configuration not stated)	-6.63
c1ccc(CN2CCC(Cc3noc(C4CC4)n3)CC2)cc1	5.56
CC(=O)N(C)Cc1ncn2c1CN(C(=O)CC1CC1)CCC2	-110
CC(C)c1nc(N2CCC(N3CCSCC3)CC2)c2cnn(C)c2n1	-136
CCc1cnc(CNc2cccc3c2CCN(S(=O)(=O)CC)C3)o1	-52.5
